Data set [1] can be described thus: In vitro growth inhibitory activity for effect on melting temperature of DNA was determined. The method, boiled down: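 DNA thermal denaturation; ΔTm = Tm of DNA-drug complex minus Tm of DNA. Drug 1.4×10⁻⁴ M, DNA (P) 1.4×10⁻³ M in 0.01 M phosphate buffer pH 7.0 with 5×10⁻³ M EDTA and 5% dimethyl sulfoxide.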
Data set [2] can be described thus: Therapeutic Index measured as the MTD/MED ratio compared to that of compound 4. To be noted: read-out: Therapeutic index. The method, boiled down: (§1)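 Therapeutic index is MTD/MED, with ip dosing in 10% dimethyl sulfoxide-saline on a qd 1-4 or q4d 1, 5, 9 schedule. MED is the dose giving a 40% increase in life span over control in P-388-bearing mice. MTD is the LD10 in tumor-free male CDF1 mice (18-23 g) over 21 days, read from a log dose vs. percent mortality plot and averaged over 2-3 experiments.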

A short description of data set [3]: Therapeutic Index measured as the MTD/MED ratio compared to that of compound 3. The settings on record: read-out: Therapeutic index. The method, boiled down:
as §1

Data set [4] is filed under the species Homo sapiens. The experiment in a line: (§2) In vitro growth inhibitory activity against human lymphoblastic leukemia cells. The format is functional. To be noted: read-out: ID50 (the source's name). In a few lines: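 CCRF-CEM human lymphoblastic leukemia cells in log-phase growth; compounds dissolved in Me₂SO, final growth medium 1% Me₂SO.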
For data set [5], the system named is P388. Put plainly: Antitumor activity against P-388 lymphocytic leukemia in CDF1 hybrid male mice measured as median survival time (3 mg/kg),ip. The format is functional, Mus musculus. In a few lines: (§3)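 Male CDF1 mice (18-23 g) were inoculated ip with 10⁶ P-388 cells on day 0. Drug was given ip in 10% dimethyl sulfoxide-saline on days 1, 5 and 9. Test solutions were kept at 0-4 °C, protected from light, and checked periodically for stability and homogeneity by TLC and HPLC. Read-out was survival, median survival time, increase in life span and tumor-free cures per 7 animals.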

In data set [6] the test system is P388. The experiment in a line: Antitumor activity against P-388 lymphocytic leukemia in CDF1 hybrid male mice measured as median survival time ( 0.6 mg/kg),ip. The format is functional, Mus musculus. The method, boiled down:
as §3

Data set [7] has as its system P388. Put plainly: Antitumor activity against P-388 lymphocytic leukemia in CDF1 hybrid male mice measured as median survival time (0.3 mg/kg),ip. In kind it is functional, Mus musculus. In a few lines: as §3
The subject of data set [8] is P388. The experiment in a line: Antitumor activity against P-388 lymphocytic leukemia in CDF1 hybrid male mice measured as median survival time (0.15 mg/kg),ip. In kind it is functional, Mus musculus. The method, boiled down: as §3
For data set [9], the system named is P388. Put plainly: Minimum effective dose was determined compared to 7-(2,3-Epoxypropoxy)-actinomycin D against P-388 leukemia in mice(3 days). The arrangement: unit: mg/kg. In kind it is functional, Mus musculus. The method, boiled down: (§4)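 MED was the dose (mg/kg) giving a 40% increase in life span over control in mice bearing ip P-388 leukemia. Drug was given ip in 10% dimethyl sulfoxide-saline on a q4d 1, 5, 9 (three injections) or qd 1-4 (four injections) schedule.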

For data set [10], the system named is P388. The experiment in a line: Antitumor activity against P-388 lymphocytic leukemia in CDF1 hybrid male mice measured as percent increase in lifespan(0.3 mg/kg),ip. In kind it is functional, Mus musculus. In a few lines: as §3
For data set [11], the system named is P388. Put plainly: Antitumor activity against P-388 lymphocytic leukemia in CDF1 hybrid male mice measured as median survival time ( 1.2 mg/kg),ip. The format is functional, Mus musculus. In a few lines:
as §3

Data set [12] has as its system P388. Put plainly: Number of mice with P-388 lymphocytic leukemia cured(1.2 mg/kg),ip; 0/7. The format is functional, Mus musculus. In a few lines:
as §3

For data set [13], the system named is P388. The experiment in a line: Antitumor activity against P-388 lymphocytic leukemia in CDF1 hybrid male mice measured as percent increase in lifespan( 0.6 mg/kg),ip. In kind it is functional. The settings on record: Mus musculus. In a few lines:
as §3

Data set [14] concerns P388. Put plainly: Number of mice with P-388 lymphocytic leukemia cured(0.15 mg/kg),ip.; 0/7. In kind it is functional, Mus musculus. The method, boiled down: as §3
Data set [15] has as its system P388. Put plainly: Antitumor activity against P-388 lymphocytic leukemia in CDF1 hybrid male mice measured as percent increase in lifespan( 1.2 mg/kg),ip. The settings on record: Mus musculus. In kind it is functional. In a few lines:
as §3

In data set [16] the test system is P388. The experiment in a line: Number of mice with P-388 lymphocytic leukemia cured.( 0.3 mg/kg),ip; 0/7. The format is functional, Mus musculus.
Data set [17] concerns P388. Put plainly: Maximum tolerated dose was determined compared to 7-(2,3-Epoxypropoxy)-actinomycin D against P-388 leukemia in mice(3 days). In kind it is functional, Mus musculus. In a few lines:
(§5)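 Tumor-free male CDF1 mice (18-23 g) received a broad dose range ip in 10% dimethyl sulfoxide-saline, either on days 1, 5, 9 (three injections) or on 4 successive days (qd 1-4). Deaths were recorded over 21 days. MTD was the dose lethal to 10% (LD10), taken from a plot of log dose vs percent mortality. Average of two experiments.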

Data set [18] deals with P388. Put plainly: Antitumor activity against P-388 lymphocytic leukemia in CDF1 hybrid male mice measured as percent increase in lifespan( 1.8 mg/kg),ip. In kind it is functional. To be noted: Mus musculus. The method, boiled down: as §3
The subject of data set [19] is P388. The experiment in a line: Antitumor activity against P-388 lymphocytic leukemia in CDF1 hybrid male mice measured as median survival time (1.8 mg/kg),ip. The format is functional, Mus musculus. In a few lines: as §3
Data set [20] has as its system P388. Put plainly: Minimum effective dose was determined compared to 7-(2,3-Epoxypropoxy)-actinomycin D against P-388 leukemia in mice(4 days). In kind it is functional, Mus musculus. The method, boiled down: as §4
For data set [21], the species on record is Homo sapiens. Described as §2. The format is functional. To be noted: read-out: ID50 (the source's name). In a few lines:
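Human CCRF-CEM lymphoblastic leukemia cells were used in log-phase growth. Compounds were dissolved in Me2SO, and the final growth medium contained 1% Me2SO. Test solution homogeneity was checked by TLC and HPLC at each test.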
The source holds these as a separate data set.

The subject of data set [22] is P388. The experiment in a line: Antitumor activity against P-388 lymphocytic leukemia in CDF1 hybrid male mice measured as percent increase in lifespan( 0.15 mg/kg),ip. In kind it is functional. The settings on record: Mus musculus. In a few lines:
as §3

In data set [23] the test system is P388. The experiment in a line: Number of mice with P-388 lymphocytic leukemia cured.( 0.6 mg/kg),ip; 0/7. In kind it is functional, Mus musculus.
Data set [24] concerns P388. Put plainly: Antitumor activity against P-388 lymphocytic leukemia in CDF1 hybrid male mice measured as percent increase in lifespan( 3 mg/kg),ip. In kind it is functional. To be noted: Mus musculus. The method, boiled down: as §3
Data set [25] relates to P388. Put plainly: Number of mice with P-388 lymphocytic leukemia cured( 3 mg/kg),ip; 0/7. In kind it is functional, Mus musculus. In a few lines:
as §3

Data set [26] relates to P388. Put plainly: Maximum tolerated dose was determined compared to 7-(2,3-Epoxypropoxy)-actinomycin D against P-388 leukemia in mice(4 days). In kind it is functional, Mus musculus. The method, boiled down: as §5
The subject of data set [27] is P388. Put plainly: Number of mice with P-388 lymphocytic leukemia cured.(1.8 mg/kg),ip; 0/7. The format is functional, Mus musculus.

Molecules are shown by their SMILES. Converted amounts (≈) assume the structure as drawn.

With `Cc1c2oc3c(C)c(OCC(O)CO)cc(C(=O)N[C@H]4C(=O)N[C@@H](C(C)C)C(=O)N5CCC[C@H]5C(=O)N(C)CC(=O)N(C)[C@@H](C(C)C)C(=O)O[C@H]4C)c3nc-2c(C(=O)N[C@H]2C(=O)N[C@@H](C(C)C)C(=O)N3CCC[C@H]3C(=O)N(C)CC(=O)N(C)[C@@H](C(C)C)C(=O)O[C@H]2C)c(N)c1=O` (stereo not given in full), the DNA melting temperature shift (ΔTm) in data set [1] worked out at 5.1 °C.

`Cc1c2oc3c(C)c(O)c(N)c(C(=O)N[C@@H]4C(=O)N[C@H](C(C)C)C(=O)N5CCC[C@H]5C(=O)N(C)CC(=O)N(C)[C@@H](C(C)C)C(=O)O[C@@H]4C)c3nc-2c(C(=O)N[C@@H]2C(=O)N[C@H](C(C)C)C(=O)N3CCC[C@H]3C(=O)N(C)CC(=O)N(C)[C@@H](C(C)C)C(=O)O[C@@H]2C)cc1=O` [listing 1 of 2 here]: the figures for the selectivity ratio in data set [2] and in data set [3] were 10 and 15, respectively.

Consider `Cc1c2oc3c(C)c(O)c(N)c(C(=O)N[C@H]4C(=O)N[C@@H](C(C)C)C(=O)N5CCC[C@H]5C(=O)N(C)CC(=O)N(C)[C@H](C(C)C)C(=O)O[C@H]4C)c3nc-2c(C(=O)N[C@@H]2C(=O)N[C@H](C(C)C)C(=O)N3CCC[C@@H]3C(=O)N(C)CC(=O)N(C)[C@@H](C(C)C)C(=O)O[C@@H]2C)cc1=O`, for which, in data set [1], the DNA melting temperature shift (ΔTm) came out at 6.7 °C.

With `CCN(CC)C(=O)c1c2nc3c(C(=O)N(CC)CC)cc(OCC(O)CO)c(C)c3oc-2c(C)c(=O)c1N` (stereo not given), in the data set listed under Homo sapiens [4], the IC50 was ~10 µg/mL (≈ 18.9 µM). Besides, the DNA melting temperature shift (ΔTm) in data set [1] was 0 °C.

Regarding `Cc1c2oc3c(C)c(OCC4CO4)cc(C(=O)N[C@H]4C(=O)N[C@@H](C(C)C)C(=O)N5CCC[C@H]5C(=O)N(C)CC(=O)N(C)[C@@H](C(C)C)C(=O)O[C@H]4C)c3nc-2c(C(=O)N[C@H]2C(=O)N[C@@H](C(C)C)C(=O)N3CCC[C@H]3C(=O)N(C)CC(=O)N(C)[C@@H](C(C)C)C(=O)O[C@H]2C)c(N)c1=O` (stereo not given in full), the DNA melting temperature shift (ΔTm) in data set [1] is 6 °C.

The ILS is how much longer treated animals lived than controls. With `Cc1c2oc3c(C)c(O)c(N)c(C(=O)N[C@@H]4C(=O)N[C@H](C(C)C)C(=O)N5CCC[C@H]5C(=O)N(C)CC(=O)N(C)[C@@H](C(C)C)C(=O)O[C@@H]4C)c3nc-2c(C(=O)N[C@@H]2C(=O)N[C@H](C(C)C)C(=O)N3CCC[C@H]3C(=O)N(C)CC(=O)N(C)[C@@H](C(C)C)C(=O)O[C@@H]2C)cc1=O` [listing 2 of 2 here], the MST was found to be 15 days with P388 [5]; 21 days with P388 [6]; 17 days in the data set with P388 [7]; 12 days with P388 [8]; 25 days in the data set on P388 [11]; 26 days in the data set with P388 [19]. For the same compound, the MED came to 0.275 with P388 [9] and 0.2 in the data set on P388 [20]. The compound also returned an ILS in the data set on P388 [10] of 55%. In addition, the Cure with P388 [12], in the data set on P388 [14], in the data set with P388 [16], in the data set with P388 [23], in the data set with P388 [25] and with P388 [27] was 0 throughout. Moreover, the ILS at 0.6 mg/kg in the data set with P388 [13] amounted to 89%. The same compound gave an ILS at 1.2 mg/kg in the data set with P388 [15] of 127%. The values for the MTD in the data set on P388 [17] and in the data set on P388 [26] were 4.2 and 2, respectively. In addition, the ILS at 1.8 mg/kg in the data set on P388 [18] amounted to 136%. Further, the IC50 in the data set listed under Homo sapiens [21] stood at 0.95 µg/mL (≈ 0.747 µM). In addition, the ILS at 0.15 mg/kg in the data set on P388 [22] is 10%. For the same compound, the ILS at 3 mg/kg with P388 [24] was determined as 37%.

The values are drawn from ChEMBL document CHEMBL1121953, “Carbon-7 substituted actinomycin D analogues as improved antitumor agents: synthesis and DNA-binding and biological properties” (J Med Chem, 1982).
